This is an account of results in ChEMBL document CHEMBL1138050, “Furan-2-ylmethylene thiazolidinediones as novel, potent, and selective inhibitors of phosphoinositide 3-kinase gamma” (J Med Chem, 2006).

Series [1] addresses Cyclin-dependent kinase 5/CDK5 activator 1 (Homo sapiens) (UniProt Q00535+Q15078). Description: Residual activity at human CDK5/p35 at 10 uM in presence of 10 uM ATP relative to control. The format is protein-complex assay. The essentials:
(§1)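 Panel of Ser/Thr and Tyr protein kinases, each tested with 10 µM compound in the presence of 10 µM ATP; activity expressed relative to control.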

The target of series [2] is Serine/threonine-protein kinase Chk2 (Homo sapiens) (UniProt O96017). The series can be described thus: Residual activity at human Chk2 at 10 uM in presence of 10 uM ATP relative to control. The essentials:
as §1

Series [3] deals with T1, Phosphatidylinositol 4,5-bisphosphate 3-kinase catalytic subunit delta isoform (Homo sapiens, UniProt O00329).
T1 sequence (O00329 whole entry): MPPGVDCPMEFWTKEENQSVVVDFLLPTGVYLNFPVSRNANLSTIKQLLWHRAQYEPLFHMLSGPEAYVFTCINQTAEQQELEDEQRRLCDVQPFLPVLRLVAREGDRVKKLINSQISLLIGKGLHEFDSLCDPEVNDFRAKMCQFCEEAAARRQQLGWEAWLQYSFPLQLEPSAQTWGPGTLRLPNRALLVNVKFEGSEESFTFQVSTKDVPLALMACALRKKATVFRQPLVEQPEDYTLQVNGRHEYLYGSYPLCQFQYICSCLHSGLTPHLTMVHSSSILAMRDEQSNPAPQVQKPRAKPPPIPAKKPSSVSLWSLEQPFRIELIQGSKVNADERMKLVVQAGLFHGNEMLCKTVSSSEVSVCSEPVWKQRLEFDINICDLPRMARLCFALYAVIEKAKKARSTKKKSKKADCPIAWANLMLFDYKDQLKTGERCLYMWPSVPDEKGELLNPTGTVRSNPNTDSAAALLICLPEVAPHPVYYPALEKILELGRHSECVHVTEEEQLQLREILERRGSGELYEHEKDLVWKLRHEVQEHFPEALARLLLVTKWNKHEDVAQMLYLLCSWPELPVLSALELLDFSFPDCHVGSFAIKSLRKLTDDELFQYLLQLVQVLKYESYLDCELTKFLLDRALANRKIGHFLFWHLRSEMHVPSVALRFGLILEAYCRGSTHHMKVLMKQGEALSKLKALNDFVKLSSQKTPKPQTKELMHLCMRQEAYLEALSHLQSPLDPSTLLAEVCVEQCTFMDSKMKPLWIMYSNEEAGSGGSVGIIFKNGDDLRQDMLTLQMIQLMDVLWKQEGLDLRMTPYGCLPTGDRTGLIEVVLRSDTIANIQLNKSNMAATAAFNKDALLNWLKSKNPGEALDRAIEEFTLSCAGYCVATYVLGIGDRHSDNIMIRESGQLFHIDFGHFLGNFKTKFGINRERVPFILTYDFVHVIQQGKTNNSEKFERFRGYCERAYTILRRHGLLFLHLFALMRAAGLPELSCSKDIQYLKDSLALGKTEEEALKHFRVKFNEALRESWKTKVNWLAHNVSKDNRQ
Description: Inhibition of human PI3Kdelta.

In series [4] the target is Proto-oncogene tyrosine-protein kinase Src (Homo sapiens) (UniProt P12931). Description: Residual activity at human cSRC at 10 uM in presence of 10 uM ATP relative to control. The procedure, abridged:
(§2)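 Single-concentration counter-screen across a panel of 80 Ser/Thr and Tyr protein kinases. Compound was tested at 10 µM with ATP at 10 µM. Activity remaining in each kinase is expressed relative to control.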

Series [5] can be described thus: Cmax in rat at 10 mg/kg, po. The format is ADME, organism-based. More on the design: dose 10 mg/kg, route oral. As to conditions: in vivo. The essentials: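 Rats given a single 10 mg/kg dose, intravenously or orally. The compound was given as its potassium salt, prepared with KOH in THF/water, for the in vivo work.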
Series [6] deals with Platelet-derived growth factor receptor alpha (Homo sapiens) (UniProt P16234). The series can be described thus: Residual activity at human PDGFRalpha at 10 uM in presence of 10 uM ATP relative to control. The essentials: as §2
Sequence of Platelet-derived growth factor receptor alpha (Homo sapiens) (P16234 whole entry): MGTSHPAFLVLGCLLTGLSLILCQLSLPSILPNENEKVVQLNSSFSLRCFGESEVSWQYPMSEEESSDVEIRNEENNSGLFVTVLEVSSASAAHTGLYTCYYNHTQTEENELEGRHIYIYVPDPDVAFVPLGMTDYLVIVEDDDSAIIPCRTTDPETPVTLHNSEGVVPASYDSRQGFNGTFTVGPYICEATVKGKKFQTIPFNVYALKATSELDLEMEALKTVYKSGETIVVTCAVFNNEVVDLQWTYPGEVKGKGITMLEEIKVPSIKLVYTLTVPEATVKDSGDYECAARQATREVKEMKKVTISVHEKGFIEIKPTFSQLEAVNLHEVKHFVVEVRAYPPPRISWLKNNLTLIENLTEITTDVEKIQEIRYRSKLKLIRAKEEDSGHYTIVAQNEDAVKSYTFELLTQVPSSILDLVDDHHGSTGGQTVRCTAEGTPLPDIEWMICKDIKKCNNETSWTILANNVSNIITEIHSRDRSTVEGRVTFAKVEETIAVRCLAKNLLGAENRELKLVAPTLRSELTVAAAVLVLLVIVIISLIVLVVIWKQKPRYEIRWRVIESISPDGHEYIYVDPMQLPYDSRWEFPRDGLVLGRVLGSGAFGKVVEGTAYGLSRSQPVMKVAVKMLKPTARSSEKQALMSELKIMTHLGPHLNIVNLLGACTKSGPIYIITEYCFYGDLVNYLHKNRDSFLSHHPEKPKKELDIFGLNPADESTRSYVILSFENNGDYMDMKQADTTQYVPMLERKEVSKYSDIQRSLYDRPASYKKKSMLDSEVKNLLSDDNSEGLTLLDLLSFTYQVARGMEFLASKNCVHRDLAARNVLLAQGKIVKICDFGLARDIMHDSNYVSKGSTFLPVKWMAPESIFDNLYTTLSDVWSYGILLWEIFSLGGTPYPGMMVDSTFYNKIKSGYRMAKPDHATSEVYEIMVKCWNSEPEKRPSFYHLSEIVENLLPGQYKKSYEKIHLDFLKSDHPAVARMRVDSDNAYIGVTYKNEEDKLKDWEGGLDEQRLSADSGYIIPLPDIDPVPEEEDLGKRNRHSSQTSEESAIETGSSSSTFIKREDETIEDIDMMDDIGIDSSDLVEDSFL
The target in series [7] is Mitogen-activated protein kinase 14 (Homo sapiens) (UniProt Q16539). Description: Residual activity at human SAPK2a at 10 uM in presence of 10 uM ATP relative to control. The essentials: as §2
Sequence of Mitogen-activated protein kinase 14 (Homo sapiens) (Q16539 whole entry): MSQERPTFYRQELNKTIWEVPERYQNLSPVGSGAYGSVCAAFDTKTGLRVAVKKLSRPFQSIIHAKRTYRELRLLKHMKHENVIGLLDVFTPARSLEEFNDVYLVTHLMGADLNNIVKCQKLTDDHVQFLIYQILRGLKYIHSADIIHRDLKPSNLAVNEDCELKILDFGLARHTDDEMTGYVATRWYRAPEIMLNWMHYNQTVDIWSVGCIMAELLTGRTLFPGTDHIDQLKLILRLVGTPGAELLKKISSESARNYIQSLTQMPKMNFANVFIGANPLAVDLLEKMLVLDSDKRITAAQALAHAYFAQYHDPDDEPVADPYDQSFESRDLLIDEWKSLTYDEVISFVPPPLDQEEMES
The target of series [8] is Ribosomal protein S6 kinase alpha-3 (Homo sapiens) (UniProt P51812). Description: Residual activity at human Rsk3 at 10 uM in presence of 10 uM ATP relative to control. The essentials:
as §2

The nature of series [9]: Dissociation constant, pKa of the compound. Type of series: physicochemical. The procedure, abridged:
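UV-metric titration under argon at 25 ± 0.5 °C. 10 mM DMSO stock diluted into 0.15 M KCl containing 60, 50, 40 or 30 wt% MeOH, with 0.25 mM KH2PO4. Brought to pH 11.0 with 0.5 M KOH, then titrated with 0.5 M HCl to pH 4, at most 0.15 pH unit per step. UV 200-500 nm recorded after each addition; Yasuda-Shedlovsky extrapolation to zero cosolvent.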

Sequence of Proto-oncogene tyrosine-protein kinase Src (Homo sapiens) (P12931 2-536 limits assumed): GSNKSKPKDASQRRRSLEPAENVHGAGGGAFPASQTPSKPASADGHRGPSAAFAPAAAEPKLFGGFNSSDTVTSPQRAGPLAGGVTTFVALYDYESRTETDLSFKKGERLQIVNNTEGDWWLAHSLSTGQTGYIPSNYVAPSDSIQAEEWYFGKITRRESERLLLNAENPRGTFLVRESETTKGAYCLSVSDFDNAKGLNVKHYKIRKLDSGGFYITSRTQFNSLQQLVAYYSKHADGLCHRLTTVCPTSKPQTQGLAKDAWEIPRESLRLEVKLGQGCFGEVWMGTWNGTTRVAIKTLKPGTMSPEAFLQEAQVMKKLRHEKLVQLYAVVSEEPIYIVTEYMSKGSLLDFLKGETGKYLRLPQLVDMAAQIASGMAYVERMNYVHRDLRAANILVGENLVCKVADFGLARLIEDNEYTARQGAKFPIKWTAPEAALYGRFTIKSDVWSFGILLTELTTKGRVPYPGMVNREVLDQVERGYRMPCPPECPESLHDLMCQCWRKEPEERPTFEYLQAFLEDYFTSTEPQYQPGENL
Sequence of Ribosomal protein S6 kinase alpha-3 (Homo sapiens) (P51812 whole entry): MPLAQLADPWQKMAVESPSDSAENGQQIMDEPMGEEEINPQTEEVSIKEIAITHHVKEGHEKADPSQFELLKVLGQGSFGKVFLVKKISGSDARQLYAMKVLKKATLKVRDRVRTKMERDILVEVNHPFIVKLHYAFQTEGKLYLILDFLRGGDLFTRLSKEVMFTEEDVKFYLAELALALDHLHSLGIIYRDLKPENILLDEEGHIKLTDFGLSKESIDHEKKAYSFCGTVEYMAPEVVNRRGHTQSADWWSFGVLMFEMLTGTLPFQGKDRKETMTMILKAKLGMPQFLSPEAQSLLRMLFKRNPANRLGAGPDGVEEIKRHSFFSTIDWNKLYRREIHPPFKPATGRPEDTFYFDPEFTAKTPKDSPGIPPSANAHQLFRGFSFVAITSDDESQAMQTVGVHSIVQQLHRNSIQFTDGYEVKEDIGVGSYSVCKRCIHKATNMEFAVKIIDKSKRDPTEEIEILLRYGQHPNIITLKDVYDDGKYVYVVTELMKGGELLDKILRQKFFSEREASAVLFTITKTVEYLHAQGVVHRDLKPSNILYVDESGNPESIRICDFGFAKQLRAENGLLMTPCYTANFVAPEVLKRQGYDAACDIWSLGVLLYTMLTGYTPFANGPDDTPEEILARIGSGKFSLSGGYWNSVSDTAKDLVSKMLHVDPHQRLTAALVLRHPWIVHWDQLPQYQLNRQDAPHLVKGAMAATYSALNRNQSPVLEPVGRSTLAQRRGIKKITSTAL
Sequence of Cyclin-dependent kinase 5/CDK5 activator 1 (Homo sapiens) (Q00535 whole entry): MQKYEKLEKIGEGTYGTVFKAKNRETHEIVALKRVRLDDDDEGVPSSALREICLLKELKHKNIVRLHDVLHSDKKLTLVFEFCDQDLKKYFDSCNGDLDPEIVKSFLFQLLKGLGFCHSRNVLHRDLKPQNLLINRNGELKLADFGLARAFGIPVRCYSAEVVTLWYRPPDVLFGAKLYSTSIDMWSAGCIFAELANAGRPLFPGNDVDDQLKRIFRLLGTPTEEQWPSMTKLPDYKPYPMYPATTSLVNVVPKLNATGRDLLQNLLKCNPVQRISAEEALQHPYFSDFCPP
Sequence of Cyclin-dependent kinase 5/CDK5 activator 1 (Homo sapiens) (Q15078 99-307 partner limits assumed): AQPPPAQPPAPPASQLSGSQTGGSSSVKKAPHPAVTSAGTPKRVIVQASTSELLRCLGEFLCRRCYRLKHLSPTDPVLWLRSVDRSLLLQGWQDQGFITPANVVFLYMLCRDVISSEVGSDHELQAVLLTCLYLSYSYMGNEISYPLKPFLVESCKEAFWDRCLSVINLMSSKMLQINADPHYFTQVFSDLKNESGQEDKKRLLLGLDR
Sequence of Serine/threonine-protein kinase Chk2 (Homo sapiens) (O96017 whole entry): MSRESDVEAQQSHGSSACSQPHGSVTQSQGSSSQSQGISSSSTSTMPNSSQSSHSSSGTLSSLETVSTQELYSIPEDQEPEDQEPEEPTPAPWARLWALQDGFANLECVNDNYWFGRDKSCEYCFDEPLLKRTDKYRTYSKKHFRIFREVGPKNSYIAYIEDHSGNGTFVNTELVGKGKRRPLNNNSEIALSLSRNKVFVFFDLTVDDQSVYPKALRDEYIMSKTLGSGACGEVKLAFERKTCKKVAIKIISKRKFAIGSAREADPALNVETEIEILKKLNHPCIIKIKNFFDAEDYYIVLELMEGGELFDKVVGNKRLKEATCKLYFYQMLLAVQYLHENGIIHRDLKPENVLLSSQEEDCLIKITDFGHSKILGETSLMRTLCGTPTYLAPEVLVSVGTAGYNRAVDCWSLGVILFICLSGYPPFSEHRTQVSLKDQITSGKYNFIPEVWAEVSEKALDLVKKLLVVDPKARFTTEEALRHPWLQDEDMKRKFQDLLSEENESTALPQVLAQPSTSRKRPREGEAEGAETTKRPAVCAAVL

For the compound `O=C1NC(=O)/C(=C/c2ccc(-c3ccc(F)cc3O)o2)S1`, the Activity in series [1] turned out to be 83%; in [2], 82%; in [4], 66%; in series [6] it was 85%; in series [7], 84%; in [8], 73%. In [3], the IC50 was determined as 20 µM. For the same compound, the concentration in [5] peaked (Cmax) at 309 ng/mL. The same compound showed a pKa in [9] of 8.4.

Broadly, the IC50 is the concentration that inhibits the measured activity by half. Lower therefore signals higher potency. Broadly, the Cmax is the highest concentration seen after dosing. What is called pKa is the negative logarithm of the acid dissociation constant. Higher therefore signals a group that holds its proton tightly.
